PLCb3 inh = blocks human PLC-beta3 enzyme activity; AID 720704; Purified PLC-beta3, fluorogenic substrate, fluorescence; 370,000 tested, 0.18% active; Q01970; inhibition, % at 12.2 µM; in the data active means inhibition above about 11%;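 further: 0% = median of compound wells on plate and 100% = full blocker control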
ASAP1 GAP inh = blocks human ASAP1-stimulated Arf1 GTP hydrolysis; Q9ULH1; GDP FP detection; inhibition, % at 16.5 µM; 360,000 tested, 0.19% active; in the data active means inhibition above about 25%;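 further: 0% = vehicle with enzyme and substrate and 100% = no enzyme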
PLCg1 inh = PLC-gamma1 (human) inhibition, primary screen. purified PLC-gamma1, fluorogenic substrate, fluorescence. inhibition, % at 12.2 µM. 370,000 tested, 0.84% active; in the data active means inhibition above about 9.5%
sPLA2-III inh = Inhibits HGIII-sPLA2 liposome hydrolysis, primary screen | 370,000 tested, 0.56% active | QFRET BODIPY PC-A2 liposome hydrolysis, fluorescence | Q9NZ20 | inhibition, % at 12.2 µM;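 active means inhibition above mean plus 3 SD of compounds lying within the high and low control bounds, cut at about 19% in these data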;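 further: 0% = median of test compound wells and 100% = no enzyme DMSO wells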
ARFGAP1 inh = inhibits rat ARF GTPase activating protein 1. Arfgap1-stimulated ARF1 GTP hydrolysis, GDP FP detection. inhibition, % at 16.5 µM. 360,000 tested, 0.26% active. AID 651572;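 active means inhibition above a per-plate limit, mean inhibition of low control wells plus 3 SD, cut at about 25% in these data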;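 further: 0% = DMSO wells with enzyme and 100% = wells lacking Arfgap1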
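Material: rat Arfgap1 catalytic domain, aa 1-136; also added: human ARF1(Δ1-17)-GTP substrate; compound dosing: one concentration, 16.5 µM, DMSO 1.26%; incubation: GTP hydrolysis reaction 2 h at 25 °C; measured by: Tracer-displacement fluorescence polarization with EDTA stop, 620/688 nm; evaluation: % inhibition from polarization; repeats: one replicate per compound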
ASAP1 inh confirm = ASAP1 inhibition confirmed. shares compounds with ASAP1 GAP inh. ASAP1-stimulated Arf1 GTPase, GDP fluorescence polarization. inhibition, % at 16.5 µM. 620 tested, 37% active;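 active means mean inhibition over triplicates exceeds the hit threshold derived for the earlier primary screening run, cut at about 25% in these data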
* = called active by the depositor; i = inactive; nt = no result shown. Shown are actives, neighbours in structure and some others; about 1.9% of the full set was active somewhere.

SMILES	PLCb3 inh	ASAP1 GAP inh	PLCg1 inh	sPLA2-III inh	ARFGAP1 inh	ASAP1 inh confirm
C[C@H](CO)N1C[C@H](C)[C@H](CN(C)C(=O)Nc2ccc(F)cc2)Oc2c(NC(=O)c3ccc(-c4nccs4)cc3)cccc2C1=O	-8.3	31.3*	-6.4	-52.6	6.3	9.8
CN1CCN(c2ccc(S(=O)(=O)N3CCCCC3)cc2NC(=O)/C=C/c2ccc(OC(F)F)cc2)CC1	-15.8	24.9*	-4.9	-24.0	13.8	18.9
CCCCN(Cc1ccco1)C(=O)Cn1ncc2c(=O)oc3ccc(C)cc3c21	-0.7	29.9*	-1.6	10.5	15.2	33.0*
CC1N(O)C(c2ccc(Cl)cc2Cl)N(O)C1(C)C (stereo not given)	1.2	25.1*	-0.8	-2.4	5.1	4.7
CCOC(=O)c1sc(N(Cc2ccccc2)C(=O)COC(=O)c2ccc(O)cc2)nc1C	-2.0	26.5*	5.0	-26.0	15.5	21.3
CC1=C/C(=C(/c2cc(C)c(O)c(Br)c2)c2ccccc2S(=O)(=O)O)C=C(Br)C1=O	-0.4	40.0*	3.2	-13.3	37.5*	29.6*
COc1ccc(N(C(=O)CCl)C(C(=O)NC2CCCCC2)c2cccnc2)cc1 (stereo not given)	0.6	69.9*	1.9	-23.1	-7.8	-0.2
Cc1cc([N+](=O)[O-])nn1CC(=O)N/N=C/c1ccccc1F	-4.0	-0.9	1.0	4.6	0.7	nt
COC(=O)[C@]12C[C@H](CC(=O)N3CCSCC3)C(=O)N(CCC3=CCCCC3)C1=C[C@H](C(C)(C)C)O[C@@H]2C	6.0	-3.4	1.3	1.4	-8.7	nt
c1ccc(-c2cc(-c3nnc4n3N=C(c3ccc5ccccc5c3)CS4)[nH]n2)cc1	-0.5	25.2*	1.8	-5.8	11.4	11.5
Cc1cc(C)cc(NS(=O)(=O)c2ccc(NC(=O)c3ccccc3C(=O)O)cc2)c1	-2.0	5.1	6.0	-3.4	-0.1	nt
COc1ccc(S(=O)(=O)N2CCCC2)c(Cl)c1Cl	-1.7	25.2*	0.6	-0.8	5.4	0.5
Cc1nc(NCCc2ccc(S(N)(=O)=O)cc2)c2c(C)c(C)sc2n1	-6.5	24.7*	-0.1	-3.4	14.4	3.2
COc1ccc2c(c1)CCCN2C(=O)C1CCCN(S(=O)(=O)c2ccc(C(C)(C)C)cc2)C1 (stereo not given)	-1.3	nt	1.1	-2.5	nt	nt
CC(=O)c1ccc(S(=O)(=O)NCC(=O)N2CCN(C/C=C/c3ccccc3)CC2)cc1	-3.4	28.3*	-0.8	-9.4	-2.5	0.7
COc1cc(N)c2ncccc2c1Br	-36.0	27.7*	-21.9	8.1	15.2	11.2
C=CCN(CC#CC1=CCCCC1)Cc1ccccc1	3.9	nt	0.5	9.9	nt	nt
O=C(NC1CCCC1)C(c1ccccc1F)N(C(=O)c1ccco1)C1CCCC1 (stereo not given)	1.3	-1.0	0.8	4.1	-4.8	nt
COC(=O)C1=C(C)N(Cc2ccc(C(F)(F)F)cc2)C(=NCc2ccc(C(F)(F)F)cc2)NC1c1cccc(F)c1 (stereo not given)	4.8	12.7	4.4	0.1	12.3	nt
CCc1cccc2c(C(=O)CN3C(=O)NC(C)(c4cccc5ccccc45)C3=O)c[nH]c12 (stereo not given)	-5.6	31.9*	1.6	-46.8	14.1	28.4*
Nc1c(C(=O)NCc2ccc3c(c2)OCO3)c2nc3ccccc3nc2n1CCCN1CCOCC1	i	34.4*	i	-17.2	17.1	9.6
CCOc1ccc(NC(=S)NC(=O)/C=C/c2ccc(OC)c(OC)c2)c([N+](=O)[O-])c1	-7.1	35.0*	-6.8	7.3	-16.7	20.1
COC(=O)c1cc(NC(=O)c2ccc(Cn3cc(Cl)cn3)o2)cc(C(=O)OC)c1	0.2	40.3*	-0.9	4.1	0.3	28.1*
COc1cc(NC(=O)c2c(OC)cccc2OC)ccc1NC(=O)c1cc2ccccc2o1	-66.9	10.7	-53.0	-5.3	12.2	nt
C[C@@H]1C=CCCO[C@]12C(=O)Nc1ccccc12	-5.0	1.1	-7.9	-1.2	-0.6	nt
SMILES	PLCb3 inh	ASAP1 GAP inh	PLCg1 inh	sPLA2-III inh	ARFGAP1 inh	ASAP1 inh confirm
CCOc1ccc(NC(=O)CN(C)C(=O)CCc2ccccc2Cl)cc1OCC	-2.1	-14.5	5.9	-5.6	-1.4	nt
COc1ccc(C(=O)OCCN(C)C2CN(Cc3cn(Cc4cccc(F)c4)nn3)S(=O)(=O)C2)cc1OC (stereo not given)	-2.9	nt	-3.3	0.4	nt	nt
N#Cc1ccc(OCCCN2CCC(C(O)(c3ccccc3)c3ccccc3)CC2)cc1	0.0	25.2*	-0.7	-19.1	-5.5	-3.3
Cn1c(=O)cc(SCC(=O)N2CCCC2)c2ccccc21	1.9	34.5*	1.5	2.0	1.9	3.4
O=C1C(Cl)=C(NCCc2ccccc2)C(=O)c2ccccc21	3.2	29.6*	0.4	15.1	18.5	6.1
Oc1cccc(Nc2c3ccccc3nc3ccccc23)c1	-262.0	0.4	-208.4	2.1	-3.3	nt
COc1ccc(Cn2ccnc2SCC(=O)Nc2ccccc2OC)cc1	-4.6	25.7*	-2.3	-1.0	-3.6	10.3
CCN(C)c1nc(C)nc2c1nnn2Cc1ccccc1	-1.2	nt	-0.3	1.4	nt	nt
CN[C@H]1C[C@H]2c3[nH]c4cccc(-c5ccc6c(c5)OCO6)c4c3CCN2C[C@H]1[C@H](C)O	-35.0	nt	-28.2	-12.2	nt	nt
NC1=NN(c2c(Cl)cc(Cl)cc2Cl)C(=O)C1	1.1	25.8*	5.0	5.2	-4.9	6.4
COc1ccc(NC(=O)C2=CC(c3ccc(C)cc3)=NS(=O)(=O)N2C)cc1OC	4.5	25.1*	3.0	-10.3	2.7	13.3
CC1OC2CC(=O)OC2C2=C1C(=O)c1c(O)cccc1C2=O (stereo not given)	-5.1	36.8*	2.4	7.3	0.4	13.5
CCN1CCN(C2=C(NS(=O)(=O)c3ccc(NC(C)=O)cc3)C(=O)c3ccccc3C2=O)CC1	-10.5	10.7	-2.5	6.9	10.9	nt
CC(C)OC(=O)CCNc1n[nH]c(=O)[nH]c1=O	1.6	-4.8	3.2	5.6	-1.5	nt
C[C@H]1[C@@H](OC(=O)NCCc2c[nH]c3ccccc23)CC[C@@]23CCCN2C(=O)CCC[C@@H]13	-2.4	nt	-1.6	-59.3	nt	nt
CC1=C(C(=O)Nc2ccccn2)C(c2ccc(Cl)cc2)NC(=S)N1 (stereo not given)	3.1	8.2	0.5	11.6	-3.9	nt
Cc1ccc2[nH]c(O)c(N=NC(=O)c3ccc(NS(=O)(=O)c4cccs4)cc3)c2c1	-7.0	28.9*	0.7	-3.4	-2.0	8.7
COc1ccc(C2=Nc3ccccc3NC(=O)C2N(CCc2ccccc2)C(=O)c2cccs2)cc1 (stereo not given)	-2.0	26.7*	-5.7	-3.7	7.1	-0.7
COc1ccc2c(c1OC)C(=O)OC2CC(=O)c1ccc(O)c(O)c1 (stereo not given)	-8.4	144.3*	-4.9	-1.9	-9.6	-0.6
C=CCN1C(=O)[C@H](CC(=O)NCC2CCCCC2)[C@@]2(C(=O)OCC)CCCC=C12	3.3	nt	6.3	5.5	nt	nt
Cc1ccc(Cl)cc1Nc1nc(-c2sc(NC(=O)C(C)(C)C)nc2C)cs1	-9.1	25.1*	-6.0	5.0	0.7	10.4

Bioassay records from PubChem BioAssay.
